A selection: hits, their analogues and other compounds. The true share with any hit is near 3.7%.
hERG rescue – hERG rescue from dofetilide block, primary screen, cell-based, CHO-hERG, FluxOR thallium flux, dofetilide IC70. Voltage-gated inwardly rectifying potassium channel KCNH2 (Homo sapiens), Q12809. dofetilide IC70 present. activation (rescue from dofetilide block), less the hit threshold, % at 10 µM. 310,000 compounds, 0.51% hits;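 active = activation above the mean of controls blocked by dofetilide plus 5 SD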;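 also: thallium influx through hERG after potassium depolarization seen as dye fluorescence rise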
KCNK3 inh – human KCNK3 channel inhibitors, primary screen, CHO cells, FluxOR thallium flux, B-score. Potassium channel subfamily K member 3 (Homo sapiens), O14649. 340,000 compounds, 0.84% hits. FluxOR fluorescence; stronger effect = lower value. B-score at 10 µM;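 active = B-score under library mean minus 4 SD, starting fluorescence ratio at most library mean plus 5 SD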;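 also: more negative B-score means stronger inhibition of thallium flux through KCNK3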
Target sequence (O14649 whole entry, looked up): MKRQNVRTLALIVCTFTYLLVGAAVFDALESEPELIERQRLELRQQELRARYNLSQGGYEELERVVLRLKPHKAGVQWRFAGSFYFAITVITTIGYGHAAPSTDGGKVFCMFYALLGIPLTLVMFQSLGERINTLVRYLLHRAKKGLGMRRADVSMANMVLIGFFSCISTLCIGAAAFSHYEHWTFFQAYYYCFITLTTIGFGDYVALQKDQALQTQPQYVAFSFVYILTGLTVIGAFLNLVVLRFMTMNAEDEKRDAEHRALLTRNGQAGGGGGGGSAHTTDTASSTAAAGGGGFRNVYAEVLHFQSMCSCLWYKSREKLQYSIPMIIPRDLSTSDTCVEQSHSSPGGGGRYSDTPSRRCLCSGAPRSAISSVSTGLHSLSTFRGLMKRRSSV
KCNQ1 pot – potentiators or activators of KCNQ1 channel, primary screen, cell-based, thallium flux, high-throughput | B-score at 10 µM | Potassium voltage-gated channel subfamily KQT member 1 (Homo sapiens), P51787 | 310,000 compounds, 0.35% hits | CHO-K1 KCNQ1, thallium flux FluxOR fluorescence; stronger effect = higher value;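 active = fluorescence ratio B-score, a plate-corrected score, at least three library SD, with initial intensity B-score within 5 SD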
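assay system = CHO-K1 cells stably expressing KCNQ1 | medium = assay buffer, equal DMSO in all wells | timing = 37 °C overnight plating, 90-min dark dye load, 20-min compound pretreatment | measured by = kinetic FluxOR thallium fluorescence, 10-s 1-Hz baseline, 110-s post-stimulus read | measure = fluorescence change relative to baseline, converted to B score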
Kir21 inh – inhibitors of mouse Kir2.1 inward-rectifier potassium channel | Inward rectifier potassium channel 2 (Mus musculus), P35561 | AID 1672, 2009 | HEK293-Kir2.1, FluxOR thallium flux fluorescence; stronger effect = lower value | B-score at 10 µM | 310,000 compounds, 0.85% hits;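 active = fluorescence ratio B-score at or below minus 3 SD of library scores, with starting-brightness B-score within 2 SD, cut at about -4.2 in these data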;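 also: channel flux triggered by added potassium and thallium sulfate stimulus; B-score of peak minus minimum fluorescence over baseline after thallium stimulus; more negative B-score means stronger Kir2.1 block with less thallium influx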
KCNQ1 inh – inhibitors of human KCNQ1 channel, primary screen, cell-based, thallium flux, high-throughput; CHO-K1 KCNQ1, FluxOR thallium flux fluorescence; stronger effect = higher value; B-score at 10 µM; 310,000 compounds, 1.3% hits; AID 2642, 2010;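 active = compounds whose thallium flux B-score, printed positive for inhibition, exceeds three library SD while starting fluorescence stays within three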;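 also: channel opened by potassium depolarization with thallium stimulus after 20 min compound exposure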
KCNK9 inh – KCNK9 potassium channel inhibitors, primary screen, HEK293 cells, thallium flux | AID 488922, 2010 | B-score at 10 µM | FluxOR thallium flux fluorescence; stronger effect = lower value | 310,000 compounds, 1.2% hits;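 active = ratio B-score over 3 SD below the library mean, with starting fluorescence within 5 SD of its mean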;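 also: negative B-score means less thallium flux so channel inhibition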
Target sequence (Q9NPC2 whole entry, looked up): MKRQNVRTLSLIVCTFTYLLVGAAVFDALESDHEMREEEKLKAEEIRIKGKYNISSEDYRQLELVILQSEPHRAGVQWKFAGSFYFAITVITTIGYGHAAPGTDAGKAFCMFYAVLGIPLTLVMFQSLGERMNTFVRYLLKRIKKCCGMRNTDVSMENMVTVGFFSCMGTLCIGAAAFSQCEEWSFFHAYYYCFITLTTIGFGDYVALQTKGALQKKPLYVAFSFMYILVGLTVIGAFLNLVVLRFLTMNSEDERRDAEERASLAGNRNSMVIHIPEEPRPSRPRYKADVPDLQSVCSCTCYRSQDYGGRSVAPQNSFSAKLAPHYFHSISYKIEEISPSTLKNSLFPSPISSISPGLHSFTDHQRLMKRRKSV
KCNQ1 block val – KCNQ1 potassium channel inhibitors, confirmation, cell-based, Tl flux, duplicate; shares compounds with KCNQ1 inh; inhibition, % at 10 µM; KCNQ1 cell line, FluxOR thallium flux fluorescence; AID 588353, 2011; 1,600 compounds, 93% hits;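 active = primary screen active, with duplicate mean exceeding buffer control mean plus 3 SD of buffer wells, cut at about 28% in these data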
CHO Tl flux – thallium flux effects in parental CHO cells, counter-screen for KCNQ1 inhibitor project, cell-based, Tl flux; shares compounds with KCNQ1 inh; parental CHO-K1, FluxOR thallium flux fluorescence ratio; stronger effect = lower value; zero means no signal rise above baseline; fluorescence ratio (Tl flux) at 10 µM; 1,600 compounds, 21% hits; AID 588366, 2011;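 active = mean of duplicate thallium-flux fluorescence ratios in parental host cells more than 5 SD below the buffer control mean, cut at about 0.38 in these data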;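 also: ratio is peak minus minimum fluorescence divided by baseline fluorescence; actives read low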
KCNQ1 ephys val – KCNQ1 channel inhibitors, confirmation, orthogonal assay, cell-based, automated electrophysiology | 490 compounds, 20% hits | shares compounds with KCNQ1 inh | calls only at 10 µM | KCNQ1-CHO cells, automated patch clamp current;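 active = KCNQ1 current drop exceeding 3 SD of negative control wells, seen in both duplicate runs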;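 also: steady state current during a 2 s step from -80 to +40 mV; negative values mean current inhibition and positive values mean potentiation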
KCNQ2 spec – KCNQ2 channel inhibition, selectivity assay for KCNQ1 inhibitor project, cell-based; 1,600 compounds, 71% hits; inhibition, % at 10 µM; shares compounds with KCNQ1 inh; AID 651746, 2012; KCNQ2 cells, FluxOR thallium flux fluorescence;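 active = mean percent inhibition of the KCNQ2 thallium signal more than 5 SD above the buffer-only control wells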;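 also: KCNQ2 expressed in CHO cells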
KCNQ1 KCNE1 spec – KCNQ1/KCNE1 channel inhibition, selectivity assay for KCNQ1 inhibitor project, CHO-K1 cells, thallium flux, FluxOR | shares compounds with KCNQ1 inh | FluxOR thallium flux fluorescence | inhibition, % at 10 µM | 1,600 compounds, 77% hits;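 active = mean percent inhibition of duplicate wells above the buffer-only control mean plus 3 SD of those controls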
KCNK9 block conf – KCNK9 potassium channel inhibitors, confirmation, HEK293 cells, thallium flux, duplicate. inhibition, % at 10 µM. FluxOR thallium flux fluorescence. 4,900 compounds, 43% hits. shares compounds with KCNK9 inh. AID 492992, 2010;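 active = thallium signal inhibited by more than 5 SD of the compound-free buffer control wells, on both duplicate plates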
Kir2-1 spec – mouse Kir2.1 channel inhibition, confirmation, selectivity assay for KCNK9 modulator project, cell-based, HEK293, thallium flux; shares compounds with KCNK9 inh; 4,900 compounds, 4% hits; Kir2.1 cells, FluxOR thallium flux fluorescence; AID 492993, 2010; inhibition, % at 10 µM;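 active = thallium signal drop more than 5 SD beyond the mean of the no-compound control wells, seen in both duplicate plates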;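 also: signal is fluorescence rise after thallium addition divided by baseline fluorescence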
KCNK9 uninduced – thallium flux in non-induced HEK293 cells, confirmation, counter-screen for KCNK9 inhibitor project, cell-based, second counter screen, non-induced KCNK9-HEK293; shares compounds with KCNK9 inh; 4,900 compounds, 40% hits; inhibition, % at 10 µM; AID 492997, 2010; FluxOR thallium flux;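 active = thallium signal drop beyond 5 SD of the untreated control mean, on both duplicate plates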
KCNK3 confirm – retest of human KCNK3 channel inhibitors, confirmation, CHO cells, FluxOR thallium flux, triplicate. shares compounds with KCNK3 inh. FluxOR fluorescence; 0% buffer, 100% carvedilol maximal block. ratio percent of control, % at 10 µM. 2,400 compounds, 99% hits;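 active = ratio percent of control, averaged over triplicates, above buffer control mean plus 5 SD, cut at about 64% in these data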;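 also: ratio is the fluorescence rise from min to max over baseline after thallium stimulus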
KCNK3 noninduced – thallium flux inhibition in non-induced cells, primary screen, counter-screen for KCNK3 inhibitor project, cell-based, non-induced KCNK3 line, FluxOR thallium, triplicate | shares compounds with KCNK3 inh | non-induced KCNK3 parental cells; stronger effect = lower value | thallium flux ratio (lower = more inhibition) at 10 µM | 2,400 compounds, 40% hits | AID 651747, 2012;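 active = thallium flux ratio, averaged over three wells, more than 5 SD below the buffer control mean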;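 also: host cells are CHO cells without KCNK3 induction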
Each line names hits and unclear results; the compound was inactive in the other large screens (follow-up assays come after a bar, where shown).

Cc1ccsc1C(=O)C1CCCN(Cc2cccn2-c2ccc(Cl)cn2)C1 (stereo not drawn)	KCNK3 inh -9.1, Kir21 inh -4.6, KCNQ1 inh 9 | KCNQ1 block val 92 | CHO Tl flux inactive | KCNQ1 ephys val active | KCNQ2 spec 72% | KCNQ1 KCNE1 spec 58% | KCNK3 confirm 127 | KCNK3 noninduced 0.14
COc1ccc(CNC(=O)/C(C#N)=C2\N=C(NC(=O)c3cccs3)c3ccccc32)cc1	none | KCNK9 block conf inactive | Kir2-1 spec inactive | KCNK9 uninduced inactive
Cc1nc(N2CCN(c3ccccc3O)CC2)c2c(-c3ccccc3)csc2n1	KCNK3 inh -9.9, KCNQ1 inh 18 | KCNQ1 block val 54 | CHO Tl flux inactive | KCNQ2 spec 89% | KCNQ1 KCNE1 spec 88% | KCNK3 confirm 116 | KCNK3 noninduced 0.11
CCOC(=O)c1c(NC(=O)c2cccs2)sc(C(=O)N(C)C)c1C	none
FC(F)(F)c1nnc(-c2ccccc2)nc1Sc1ccccc1	none
CCOc1ccc(N(CC(=O)Nc2ccc(C)c(C)c2)S(=O)(=O)c2c(C)noc2C)cc1	KCNK3 inh -9.7, KCNQ1 inh 7 | KCNQ1 block val 96 | CHO Tl flux inactive | KCNQ1 ephys val inactive | KCNQ2 spec 112% | KCNQ1 KCNE1 spec 143% | KCNK3 confirm 93 | KCNK3 noninduced inactive
CC[n+]1c(/C=C/Nc2ccccc2)oc2ccccc21	none
O=C(N/N=C/c1cc(Br)c(O)c(Br)c1)c1cc2c(ccc3ccccc32)o1	KCNK3 inh -11, KCNQ1 inh 15 | KCNQ1 block val 160 | CHO Tl flux 0.32 | KCNQ2 spec 130% | KCNQ1 KCNE1 spec active | KCNK3 confirm 136 | KCNK3 noninduced 0.093
Cc1ccc2c(c1)N(S(=O)(=O)c1cc(-c3onc(C)c3C)ccc1C)CCO2	KCNK3 inh -11, KCNQ1 inh 7, KCNK9 inh -7.5 | KCNQ1 block val 77 | CHO Tl flux 0.35 | KCNQ2 spec 106% | KCNQ1 KCNE1 spec 93% | KCNK3 confirm 106 | KCNK3 noninduced inactive
Cc1ccc(C(=O)Nc2ccc3c(c2)OCO3)cc1Cl	none
CCOC(=O)c1c(C)n(-c2ccc(C)cc2)c2ccc(O)c(CN(C)C)c12	KCNK3 inh -9.8, KCNQ1 inh 6 | KCNQ1 block val 38 | CHO Tl flux inactive | KCNQ2 spec inactive | KCNQ1 KCNE1 spec inactive | KCNK3 confirm 117 | KCNK3 noninduced 0.15
O=C(c1ccc2ccccc2c1)C1CCCN(C(=O)c2cnccn2)C1 (stereo not drawn)	none | KCNK9 block conf inactive | Kir2-1 spec inactive | KCNK9 uninduced inactive
COC(=O)C1C(c2ccccc2)C(C(=O)OCc2ccco2)C1c1ccccc1 (stereo not drawn)	KCNK3 inh -11, KCNQ1 inh 6, KCNK9 inh -8.3 | KCNQ1 block val 95 | CHO Tl flux 0.36 | KCNQ2 spec 111% | KCNQ1 KCNE1 spec 164% | KCNK9 block conf 44% | Kir2-1 spec inactive | KCNK9 uninduced 24% | KCNK3 confirm 116 | KCNK3 noninduced 0.15
CCOc1ccc(S(=O)(=O)N2CCCC(C(=O)N3CCN(CC)CC3)C2)cc1Cl (stereo not drawn)	none
O=c1c2c(nc(NCCO)n1CC1CCCCC1)-c1ccccc1CC21CCCC1	KCNK3 inh -16, KCNQ1 inh 6, KCNK9 inh -7.4 | KCNQ1 block val 91 | CHO Tl flux inactive | KCNQ1 ephys val inactive | KCNQ2 spec 104% | KCNQ1 KCNE1 spec inactive | KCNK3 confirm 115 | KCNK3 noninduced 0.16
O=C(CCN1CCCCC1)N1CCc2c([nH]c3ccccc23)C1c1cccnc1 (stereo not drawn)	none (no result: hERG rescue, KCNQ1 pot, Kir21 inh, KCNQ1 inh, KCNK9 inh)
CCc1ccc(OCC(=O)NNC(=O)c2cc(S(=O)(=O)N(C)C)ccc2N2CCCC2)cc1	none | KCNK9 block conf inactive | Kir2-1 spec inactive | KCNK9 uninduced inactive

Bioassay records (PubChem)
